One test deals with Bacillus subtilis. The test is described as follows: Antimicrobial activity against Bacillus subtilis ATCC 6633 by broth dilution method. The format is functional. In short, it runs like this: (§1)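 Twofold serial broth dilution in Mueller Hinton Broth. […] Growth (drug-free), DMSO solvent and organism-free sterility tubes were included. Three replicates per organism, at least three independent experiments.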

Test [1] can be described thus: Inhibition of Escherichia coli DNA gyrase assessed as reduction of DNA supercoiling activity using pBR322 DNA substrate after 30 mins by electrophoresis.
Test [2] has as its system Staphylococcus epidermidis. The test is described as follows: Antimicrobial activity against Staphylococcus epidermidis ATCC 12228 by broth dilution method. The test is classed as functional. The gist of the method: as §1
The test system of a further test is Haemophilus influenzae. The test is described as follows: Antimicrobial activity against Haemophilus influenzae ATCC 19418 by broth dilution method. The format is functional. The gist of the method:
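H. influenzae was grown in Haemophilus Test Medium using twofold serial broth dilution. […] Drug-free, DMSO-only and organism-free control tubes were included. Triplicates, with at least three independent experiments.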

The next test relates to Priestia megaterium. The test is described as follows: Antimicrobial activity against Bacillus megaterium ATCC 19213 by broth dilution method. The format is functional. In short, it runs like this: as §1
The test system of a further test is Candida tropicalis. The test is described as follows: Antimicrobial activity against Candida tropicalis ATCC 1369 by broth dilution method. The test is classed as functional. The gist of the method: (§2)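 Fungi were tested by twofold serial broth dilution in Sabouraud Dextrose Broth. Inoculum was 1x10³ CFU/mL, with 48 h at 30 °C before MIC determination. Growth, DMSO solvent and sterility controls were included. Three replicates per organism, at least three independent experiments.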

Test [3] deals with Staphylococcus aureus. The test is described as follows: Antimicrobial activity against quinilone-pencillin-resistant Staphylococcus aureus isolate SAR 4790 by broth dilution method. The test is classed as functional. The gist of the method:
(§3)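 Twofold serial broth dilution in Mueller Hinton Broth. […] Drug-free tubes, DMSO-only tubes and organism-free tubes served as growth, solvent and sterility controls. Three replicates per organism, at least three independent experiments.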

In test [4] the test system is Acinetobacter baumannii. The test is described as follows: Antimicrobial activity against Acinetobacter baumannii ATCC 19606 by broth dilution method. The format is functional. The gist of the method: as §1
In a further test the test system is Aspergillus niger. The test is described as follows: Antimicrobial activity against Aspergillus niger ATCC 6275 by broth dilution method. The format is functional. The gist of the method:
as §2

In test [5] the test system is Staphylococcus aureus. The test is described as follows: Antimicrobial activity against quinilone-pencillin-resistant Staphylococcus aureus isolate SAR 72 by broth dilution method. The test is classed as functional. In short, it runs like this:
as §3
(Dilution methods test growth across graded concentrations, often in twofold steps.)

Another test deals with Bacillus cereus. The test is described as follows: Antimicrobial activity against Bacillus cereus ATCC 11778 by broth dilution method. The test is classed as functional. In short, it runs like this:
as §1

The test system of test [6] is Staphylococcus aureus. The test is described as follows: Antimicrobial activity against Staphylococcus aureus ATCC 6538 by broth dilution method. The format is functional. The gist of the method: as §1
Another test deals with Saccharomyces cerevisiae. The test is described as follows: Antimicrobial activity against Saccharomyces cerevisiae ATCC 9763 by broth dilution method. The format is functional. In short, it runs like this:
as §2

The test system of a further test is Pseudomonas aeruginosa. The test is described as follows: Antimicrobial activity against Pseudomonas aeruginosa ATCC 9027 by broth dilution method. The format is functional. In short, it runs like this: as §1
Test [7] is described as follows: Inhibition of Escherichia coli topoisomerase 4 assessed as decatenation of kDNA after 30 mins by electrophoresis. In short, it runs like this:
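E. coli topoisomerase IV decatenation of kinetoplast DNA was run in 40 mM HEPES-KOH pH 7.6 with 100 mM potassium glutamate, at varying compound amounts. Products were separated by agarose electrophoresis and quantified by gel documentation. IC₅₀ (µg/mL) is the concentration halving decatenation relative to drug-free enzyme control.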

Test [8] is described as follows: Antimicrobial activity against Bacillus thuringiensis var.kurstaki BGSC 4D1 by broth dilution method. The format is functional, Bacillus thuringiensis serovar kurstaki. In short, it runs like this:
as §1

In another test the test system is NHDF. The test is described as follows: Antitumor activity against human NHDF cells after 72 hrs by MTT assay. The test is classed as functional, cell-based. In short, it runs like this:
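Cells were kept at 37 °C in 5% CO₂, in medium with 2 mM glutamine and 10% FBS; HuDe fibroblasts were grown in DMEM. Compounds were freshly dissolved in DMSO (final ≤0.1% v/v; controls received equal solvent) and applied at 0.1–20 µM for 72 h. Viability was read by MTT. IC₅₀ was extrapolated from Hill-fitted dose–response curves, from at least three independent experiments.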
In general terms: Formazan colour is commonly taken as a measure of viable cells.

Test [9] relates to Staphylococcus epidermidis. The test is described as follows: Antimicrobial activity against quinilone-pencillin-resistant Staphylococcus epidermidis clinical isolate by broth dilution method. The test is classed as functional.
Test [10] concerns Escherichia coli. The test is described as follows: Antimicrobial activity against Escherichia coli ATCC 8739 by broth dilution method. The test is classed as functional. The gist of the method: as §1
In test [11] the test system is Escherichia coli. The test is described as follows: Antimicrobial activity against quinilone-pencillin-resistant Escherichia coli clinical isolate by broth dilution method. The format is functional.
In test [12] the test system is Acinetobacter baumannii. The test is described as follows: Antimicrobial activity against quinilone-pencillin-resistant Acinetobacter baumannii clinical isolate by broth dilution method. The format is functional.

Converted amounts (≈) assume the structure as drawn. Where only a bound is given, the exact number is not on record here.

The IC50 is the point on the concentration scale where inhibition reaches its midpoint.

In the case of `O=C(O)c1cn(C2CC2)c2cc(N3CCNCC3)c(F)cc2c1=O` [CIPROFLOXACIN], the MIC is 0.03 µg/mL (≈ 0.0905 µM) in the test on Bacillus subtilis; 0.07 µg/mL (≈ 0.211 µM) in [2]; 0.15 µg/mL (≈ 0.453 µM) with Haemophilus influenzae; 0.007 µg/mL (≈ 0.0211 µM) in the test on Priestia megaterium; > 100 µg/mL against Candida tropicalis; > 100 µg/mL against Staphylococcus aureus [3]. Besides, the MIC was 0.7 µg/mL (≈ 2.11 µM) with Acinetobacter baumannii [4]; > 100 µg/mL against Aspergillus niger; 100 µg/mL (≈ 302 µM) in the test with Staphylococcus aureus [5]; 0.3 µg/mL (≈ 0.905 µM) in the test on Bacillus cereus; 0.3 µg/mL (≈ 0.905 µM) in the test on Staphylococcus aureus [6]; > 100 µg/mL against Saccharomyces cerevisiae. Moreover, the figures for the MIC (with Pseudomonas aeruginosa; in test [8]) were 0.07 µg/mL (≈ 0.211 µM) and 0.03 µg/mL (≈ 0.0905 µM), respectively. The IC50 in test [1] is 0.34 µg/mL (≈ 1.03 µM); in [7], 4.6 µg/mL (≈ 13.9 µM).

Turning to `Cc1c2ccncc2c(C)c2c1[nH]c1ccccc12` [ELLIPTECINE], in the test with NHDF, the IC50 is > 10 µM.

For `CO/N=C1\CN(c2nc3c(cc2F)c(=O)c(C(=O)O)cn3C2CC2)CC1CN` (configuration not stated) [GEMIFLOXACIN], the MIC is 0.007 µg/mL (≈ 0.018 µM) against Bacillus subtilis; 50 µg/mL (≈ 128 µM) in test [9]; 0.015 µg/mL (≈ 0.0385 µM) in [2]; 0.015 µg/mL (≈ 0.0385 µM) in the test with Haemophilus influenzae; 0.0003 µg/mL (≈ 0.00077 µM) against Priestia megaterium; > 100 µg/mL against Candida tropicalis. Further, the MIC was 50 µg/mL (≈ 128 µM) against Staphylococcus aureus [3]; 0.3 µg/mL (≈ 0.77 µM) against Acinetobacter baumannii [4]; > 100 µg/mL against Aspergillus niger; 6 µg/mL (≈ 15.4 µM) against Staphylococcus aureus [5]; 0.07 µg/mL (≈ 0.18 µM) with Bacillus cereus; 0.015 µg/mL (≈ 0.0385 µM) against Escherichia coli [10]. In addition, the MIC against Staphylococcus aureus [6] was 0.015 µg/mL (≈ 0.0385 µM); against Saccharomyces cerevisiae it was > 100 µg/mL; in the test with Escherichia coli [11], 50 µg/mL (≈ 128 µM); in the test on Pseudomonas aeruginosa, 0.07 µg/mL (≈ 0.18 µM); with Acinetobacter baumannii [12] it was 100 µg/mL (≈ 257 µM); in [8], 0.015 µg/mL (≈ 0.0385 µM).

Turning to `C[C@H]1COc2c(N3CCN(C)CC3)c(F)cc3c(=O)c(C(=O)O)cn1c23.C[C@H]1COc2c(N3CCN(C)CC3)c(F)cc3c(=O)c(C(=O)O)cn1c23.O` [LEVOFLOXACIN], the MIC was 0.03 µg/mL with Bacillus subtilis; > 100 µg/mL in test [9]; 0.15 µg/mL in test [2]; 0.15 µg/mL against Haemophilus influenzae; 0.03 µg/mL against Priestia megaterium; > 100 µg/mL with Candida tropicalis. Moreover, the MIC is 100 µg/mL in the test on Staphylococcus aureus [3]; 0.15 µg/mL in the test on Acinetobacter baumannii [4]; > 100 µg/mL against Aspergillus niger; 25 µg/mL against Staphylococcus aureus [5]; 0.15 µg/mL with Bacillus cereus; 0.07 µg/mL in the test with Staphylococcus aureus [6]. Besides, the MIC against Saccharomyces cerevisiae is > 100 µg/mL; in the test with Escherichia coli [11], 25 µg/mL; against Pseudomonas aeruginosa, 0.3 µg/mL; with Acinetobacter baumannii [12], > 100 µg/mL; in test [8], 0.07 µg/mL.

On to `Clc1ccc(COC(Cn2ccnc2)c2ccc(Cl)cc2Cl)c(Cl)c1` (configuration not stated) [MICONAZOLE], for which the MIC is 6 µg/mL (≈ 14.4 µM) in the test with Candida tropicalis, 3 µg/mL (≈ 7.21 µM) with Aspergillus niger and 12 µg/mL (≈ 28.8 µM) in the test with Saccharomyces cerevisiae.

With `COc1c(N2C[C@@H]3CCCN[C@@H]3C2)c(F)cc2c(=O)c(C(=O)O)cn(C3CC3)c12` [MOXIFLOXACIN], the MIC in the test with Bacillus subtilis was 0.015 µg/mL (≈ 0.0374 µM); in [2] it was 0.07 µg/mL (≈ 0.174 µM); in the test on Haemophilus influenzae, 0.03 µg/mL (≈ 0.0747 µM); in the test with Priestia megaterium it was 0.003 µg/mL (≈ 0.00747 µM); in the test on Candida tropicalis, > 100 µg/mL; with Staphylococcus aureus [3], 50 µg/mL (≈ 125 µM). Besides, the MIC in the test with Acinetobacter baumannii [4] was 0.15 µg/mL (≈ 0.374 µM); with Aspergillus niger, > 100 µg/mL; with Staphylococcus aureus [5], 12 µg/mL (≈ 29.9 µM); in the test with Bacillus cereus, 0.3 µg/mL (≈ 0.747 µM); against Escherichia coli [10], 0.03 µg/mL (≈ 0.0747 µM); against Staphylococcus aureus [6], 0.03 µg/mL (≈ 0.0747 µM). Further, the MIC against Saccharomyces cerevisiae is > 100 µg/mL; against Pseudomonas aeruginosa, 0.7 µg/mL (≈ 1.74 µM); in [8], 0.03 µg/mL (≈ 0.0747 µM). Further, the IC50 amounted to 0.85 µg/mL (≈ 2.12 µM) in test [1] and 5 µg/mL (≈ 12.5 µM) in [7].
